Source: PubChem BioAssay (Johns Hopkins Ion Channel Center)
An excerpt weighted towards active compounds, which were near 3.7% of everything screened.
KCNQ1 act = potentiators or activators of KCNQ1 channel, primary screen, cell-based, thallium flux, high-throughput; Potassium voltage-gated channel subfamily KQT member 1 (Homo sapiens), P51787; CHO-K1 KCNQ1, thallium flux FluxOR fluorescence; active compounds read high; B-score at 10 µM; actives 0.35% (n = 310,000); AID 2648, 2010;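 active = fluorescence ratio B-score, a plate-corrected score, at least three library SD, with initial intensity B-score within 5 SD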
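Medium – assay buffer, equal DMSO in all wells · Material – CHO-K1 cell line with stable KCNQ1 potassium channel expression · Signal – kinetic FluxOR thallium fluorescence, 10-s 1-Hz baseline, 110-s post-stimulus read · Compound – single concentration per compound, DMSO matched to controls · Schedule – 37 °C overnight plating, 90-min dark dye load, 20-min compound pretreatment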
KCNQ1 block = inhibitors of human KCNQ1 channel, primary screen, cell-based, thallium flux, high-throughput; CHO-K1 KCNQ1, FluxOR thallium flux fluorescence; active compounds read high; B-score at 10 µM; actives 1.3% (n = 310,000); AID 2642, 2010;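 active = compounds whose thallium flux B-score, printed positive for inhibition, exceeds three library SD while starting fluorescence stays within three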;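 also: channel opened by potassium depolarization with thallium stimulus after 20 min compound exposure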
KCNK3 block = human KCNK3 channel inhibitors, primary screen, CHO cells, FluxOR thallium flux, B-score | FluxOR fluorescence; active compounds read low | B-score at 10 µM | actives 0.84% (n = 340,000) | AID 602410, 2012;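 active = B-score under library mean minus 4 SD, starting fluorescence ratio at most library mean plus 5 SD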;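 also: more negative B-score means stronger inhibition of thallium flux through KCNK3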
KCNK9 inh = KCNK9 potassium channel inhibitors, primary screen, HEK293 cells, thallium flux; AID 488922, 2010; FluxOR thallium flux fluorescence; active compounds read low; Potassium channel subfamily K member 9 (Homo sapiens), Q9NPC2; actives 1.2% (n = 310,000); B-score at 10 µM;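 active = ratio B-score over 3 SD below the library mean, with starting fluorescence within 5 SD of its mean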;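 also: negative B-score means less thallium flux so channel inhibition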
Kir21 block = inhibitors of mouse Kir2.1 inward-rectifier potassium channel | AID 1672, 2009 | HEK293-Kir2.1, FluxOR thallium flux fluorescence; active compounds read low | actives 0.85% (n = 310,000) | B-score at 10 µM;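 active = fluorescence ratio B-score at or below minus 3 SD of library scores, with starting-brightness B-score within 2 SD, cut at about -4.2 in these data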;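 also: channel flux triggered by added potassium and thallium sulfate stimulus; B-score of peak minus minimum fluorescence over baseline after thallium stimulus; more negative B-score means stronger Kir2.1 block with less thallium influx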
Target sequence (P35561 whole entry, looked up): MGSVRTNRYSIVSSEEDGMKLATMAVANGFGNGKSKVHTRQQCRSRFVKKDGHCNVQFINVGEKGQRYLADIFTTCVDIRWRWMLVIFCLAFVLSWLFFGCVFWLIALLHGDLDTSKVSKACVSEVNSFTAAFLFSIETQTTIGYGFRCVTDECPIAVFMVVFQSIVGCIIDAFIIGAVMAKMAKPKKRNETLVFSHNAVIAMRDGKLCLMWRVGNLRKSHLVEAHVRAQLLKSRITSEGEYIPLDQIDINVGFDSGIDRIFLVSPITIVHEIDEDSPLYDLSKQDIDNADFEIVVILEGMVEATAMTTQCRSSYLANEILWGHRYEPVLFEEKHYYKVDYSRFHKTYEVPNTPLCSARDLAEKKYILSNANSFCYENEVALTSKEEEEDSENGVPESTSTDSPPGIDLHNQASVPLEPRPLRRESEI
hERG rescue = hERG rescue from dofetilide block, primary screen, cell-based, CHO-hERG, FluxOR thallium flux, dofetilide IC70; dofetilide IC70 present; activation (rescue from dofetilide block), less the hit threshold, % at 10 µM; actives 0.51% (n = 310,000);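 active = activation above the mean of controls blocked by dofetilide plus 5 SD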;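 also: thallium influx through hERG after potassium depolarization seen as dye fluorescence rise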
Numbers without * were called inactive; i = inactive; x = no result shown.

SMILES	KCNQ1 act	KCNQ1 block	KCNK3 block	KCNK9 inh	Kir21 block	hERG rescue
O=C(CCl)c1ccc2c(c1)CCN2C(=O)C1CC1	i	i	x	i	-5.68*	-6.3
Cc1ccccc1C(=O)Nc1ccc(N(C)C)c2ccccc12	i	i	i	i	-1.87	-9.8
COc1ccc(N2CCN(S(=O)(=O)c3ccc4c(c3)CCCC4)CC2)c([N+](=O)[O-])c1	i	7*	i	i	1.15	-13.7
COc1ccc(CNCc2cccc(OC)c2OC)cc1Br	i	i	i	i	-5.02*	-19.3
CC(OC(=O)Cc1coc2ccc3ccccc3c12)C(=O)Nc1ncc(Cl)cc1Cl (stereo unspecified)	i	i	i	i	-5.56*	-3.0
CC(C)n1c(CSCc2ccc(Cl)cc2Cl)n[nH]c1=S	i	i	i	i	-4.55*	-6.0
Cc1cccc(N2C(=O)/C(=C\c3ccc(OC(F)F)cc3)c3ccccc3C2=O)c1	i	i	i	i	-4.35*	-2.7
COc1ccc(C2(C)CC(C)(C)Nc3ccccc32)cc1 (stereo unspecified)	8*	i	i	i	-3.4	-11.9
Cc1ccc(S(=O)(=O)N2CCN(C3CC(=O)N(Cc4ccccc4)C3=O)CC2)cc1C (stereo unspecified)	i	i	i	i	0.9	-5.6
Cc1ccc(CN2CCC(C(=O)Nc3ccc(Oc4cccnc4)cc3)CC2)cc1	i	i	i	i	-4.79*	-8.8
Cc1cccc(/N=C/c2sc3ccccc3c2O)n1	8*	i	i	i	0.49	6.7*
Clc1cnc(N/N=C/c2cccs2)c(Cl)c1	i	6*	i	i	-0.54	-13.1
CC(C)=CC1C(C(=O)NCCc2ccccc2)C1(C)C (stereo unspecified)	i	i	i	i	-3	-13.6
Cc1nc(N)nc(N)c1CCCc1ccc(Cl)c(Cl)c1	i	i	i	i	-7.81*	-14.0
Cc1onc(-c2ccccc2)c1-c1csc(N/N=C/c2ccccc2Cl)n1	i	9*	i	i	1.88	-7.2
CCc1ccccc1NC(=O)N1C2CCCC1CC(NC(C)=O)C2 (stereo unspecified)	i	i	i	i	-0.43	6.0*
O=c1cc(-c2cccs2)oc2ccc(Cl)cc12	i	i	i	i	2.04	-15.1
COc1ccc(CCC(C)NCC(C)c2ccccc2)cc1 (stereo unspecified)	i	i	i	i	-4.44*	-1.7
Cc1cc(C)cc(NC(=O)N2CCNC(=O)C2CC(=O)Nc2cc(Cl)ccc2Cl)c1 (stereo unspecified)	i	i	i	i	0.71	-5.0
CN(Cc1ccccc1)C(NC(=O)c1ccco1)C(Cl)(Cl)Cl (stereo unspecified)	i	i	i	i	2.3	-10.0
Cc1ccc(S(=O)(=O)Nc2cccc(C(=O)NCCCN3CCOCC3)c2)cc1F	i	i	i	i	-0.14	-7.9
CCc1ccc2[nH]c(O)c(N=Nc3nc(-c4ccccc4)cs3)c2c1	10*	i	i	i	0.36	7.2*
Cc1ccc2c(CC(=O)OC(C)C(=O)Nc3ncc(Cl)cc3Cl)coc2c1 (stereo unspecified)	i	i	i	i	-4.48*	-6.1
CCCCC(=O)Nc1cnc(NC(=O)c2cccs2)cc1C	i	i	i	i	0.93	-7.3
CN(C)CCNC(=O)Cn1ccc2cc(S(=O)(=O)N3CCCCC3)ccc21	i	i	i	i	0.83	-5.6
SMILES	KCNQ1 act	KCNQ1 block	KCNK3 block	KCNK9 inh	Kir21 block	hERG rescue
CNC(=O)COc1ccc(S(=O)(=O)N2CCCC2)cc1	i	i	i	i	-0.53	-6.2
O=c1c(O)c(-c2cccs2)oc2ccc(Cl)cc12	72*	i	i	i	-7.37	34.8*
OC(COCCOc1ccc(Br)cc1)CN1CCN(Cc2ccccc2)CC1 (stereo unspecified)	i	i	i	i	-7.4*	-6.6
Cc1cc(C(=O)NC2CC(C)(C)Cc3c2cnn3-c2ccc(F)cc2)no1 (stereo unspecified)	i	i	i	i	1.62	-12.7
CCn1c(=O)c([N+](=O)[O-])c(Cl)c2ccccc21	i	7*	i	i	-0.05	-28.9
CC(=O)c1ccc(Oc2ccc(C(C)=O)cc2)cc1	i	i	i	i	1.33	-6.0
Cc1ccc(C(=O)NCCSCc2ccc(Cl)cc2Cl)cc1[N+](=O)[O-]	i	8*	i	i	0.46	-7.5
COc1ccc(CCNS(=O)(=O)c2c(C)[nH]c(C)c2C(=O)N2CCCCC2)cc1OC	i	i	i	i	0.56	-6.7
Cn1c(CC(=O)Nc2ccccc2)cc2ccccc21	i	i	i	i	-0.52	-7.0
Cc1nc(SCC(=O)NCC2CCCO2)c2c3c(sc2n1)CCCC3 (stereo unspecified)	13*	i	i	i	-0.39	15.5*
CCOc1cc(CNCCN2CCOCC2)ccc1OCc1ccccc1Cl	i	i	i	i	-3.96	-9.6
Cc1cc(F)ccc1S(=O)(=O)Nc1ccc(C(=O)N2CCCCC2)cc1	x	x	i	x	x	x
CC(=O)Nc1ccc(NC(=O)CN2CCN(c3cccc(C(F)(F)F)c3)CC2)cc1	i	i	i	i	-0.5	-8.3
CC1=C(C(=O)OC2CCCC2)C(c2ccc(C)o2)C2=C(CC(c3cccs3)CC2=O)N1 (stereo unspecified)	i	8*	i	i	0	-10.2
COc1ccc(C(=O)Nn2c(SCC(=O)NC3CCCCC3)nc3ccccc3c2=O)cc1	i	i	i	i	-2.28	-5.8
Cc1ccc(NC(=O)c2ccc(NS(=O)(=O)c3ccc4[nH]c(=O)[nH]c4c3)cc2)nc1	i	i	i	i	0.57	-20.5
CN(NS(=O)(=O)c1ccc(Cl)cc1)c1nc(C(F)(F)F)nc2ccccc12	i	i	i	-7.61*	0.28	-20.4
Cn1ccnc1SCC(=O)Nc1cccc(C(F)(F)F)c1	i	i	i	i	-0.51	-3.1
CC(C)NC(=O)CC(c1ccccc1)c1cc(Br)ccc1O (stereo unspecified)	i	i	i	i	-0.18	-18.2
Cc1ccc(S(=O)(=O)N(C)c2ccccc2C(=O)N2CCOCC2)cc1	i	i	i	i	0.7	-4.0
